Bioassay records deposited in PubChem by several laboratories.
S1P4 antag: S1P4 receptor antagonists, primary screen, cell-based; Sphingosine 1-phosphate receptor 4 (Homo sapiens), O95977; S1P4-expressing cells, antagonist mode, reporter read-out; inhibition, % at 4.98 µM; actives 0.26% (n = 220,000); AID 1510, 2009; in the data active means inhibition above about 29%;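 further: 0% = wells stimulated with agonist and 100% = vehicle wells without agonist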
Mdm2 ligase inh: MDM2-luciferase reporter signal enhancers, primary screen, MDM2 E3 ligase inhibitor project, cell-based, luminescence, 1536-well; actives 0.11% (n = 210,000); cell-based MDM2 ubiquitination luciferase reporter, 2 h; 0 = plate control, 100 = twice control, blank-subtracted; signal enhancement, % at 5 µM; E3 ubiquitin-protein ligase Mdm2 (Homo sapiens), Q00987;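 active means signal enhancement of 30% or more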;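 further: luminescence tracks abundance of the self-degrading MDM2-luciferase fusion protein; higher signal means inhibition of MDM2 E3 ligase activity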
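Material: Stable MDM2–luciferase fusion reporter cells | Amount: 2000 cells seeded into each well | Dosing: One concentration, 5 µM, with 0.2% DMSO | Incubation: 4 h cell settling then 2 h compound exposure, 37 °C | Measured by: Luciferase luminescence | Read-out basis: % enhancement relative to plate controls after blank subtraction | Benchmarks: Control and blank well means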
Lmaj promast: Leishmania major promastigote growth inhibition, primary screen; Leishmania major promastigotes, resazurin fluorescence viability; inhibition, % at 10 µM; AID 1063, 2008; actives 9% (n = 200,000); in the data active means inhibition above about 50%;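 further: promastigotes grown with compound for 44 hours at 28 °C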
S1P4 agonist: S1P4 receptor agonists, primary screen, cell-based. Sphingosine 1-phosphate receptor 4 (Homo sapiens), O95977. S1P4-expressing cell line, agonist reporter assay. activation, % at 4.98 µM. actives 0.35% (n = 220,000); in the data active means activation above about 11%;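 further: 0% = DMSO vehicle and 100% = reference agonist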
S1P3 antagonist: S1P3 receptor antagonists, primary screen, cell-based; CHO S1P3 NFAT-BLA reporter, FRET fluorescence, antagonist mode; inhibition, % at 4.98 µM; actives 0.27% (n = 170,000); AID 485, 2006;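 active means inhibition above the plate cutoff, the mean inhibition of test wells on that plate plus 3 SD, cut at about 28% in these data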;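 further: cells challenged with S1P at its EC80 of 0.8 µM; blue over green emission ratio from cleaved BLA substrate after 4 h stimulation; 0% = S1P-stimulated wells and 100% = unstimulated DMSO-only wells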
Target sequence (Q99500 whole entry, looked up): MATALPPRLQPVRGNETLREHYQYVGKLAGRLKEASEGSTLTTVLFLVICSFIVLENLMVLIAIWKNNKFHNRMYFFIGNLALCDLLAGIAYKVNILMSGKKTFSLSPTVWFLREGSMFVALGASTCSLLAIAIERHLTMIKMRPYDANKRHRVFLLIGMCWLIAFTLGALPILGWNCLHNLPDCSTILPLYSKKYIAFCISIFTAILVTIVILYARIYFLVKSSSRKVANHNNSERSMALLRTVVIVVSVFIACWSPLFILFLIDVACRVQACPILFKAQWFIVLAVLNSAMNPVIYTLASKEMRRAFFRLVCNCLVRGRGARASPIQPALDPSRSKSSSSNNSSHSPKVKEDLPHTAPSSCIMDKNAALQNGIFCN
Numbers without * were called inactive; nt = no result given. The full list was thinned out, with hits kept by preference.

SMILES | S1P4 antag | Mdm2 ligase inh | Lmaj promast | S1P4 agonist | S1P3 antagonist
Cc1cc(C)c2[nH]c(=O)c(C(c3nnnn3C(C)(C)C)N(Cc3ccco3)CC3CCCO3)cc2c1 (stereo unspecified) | -7.5 | -2.7 | 44.8 | 1.5 | nt
COc1ccc(N=C2S/C(=C\c3ccc(OCC(=O)O)cc3)C(=O)N2CCc2c[nH]c3ccccc23)cc1 | -20.1 | -23.0 | -4.2 | 0.4 | -16.7
COC(=O)C1=C(C(=O)OC)[C@@H]2N(Cc3ccccc3)c3ccccc3[C@@]23C[C@@H](C(=O)OC)N=C3N1 | nt | 2.6 | nt | nt | nt
COc1ccc(NC(=O)c2cnc(C)cn2)c2ncccc12 | -19.4 | -4.5 | 85.8* | 1.6 | -9.8
COc1ccc(-c2cc3ccccc3oc2=O)cc1NC(=O)c1ccc([N+](=O)[O-])o1 | 3.7 | 2.0 | 85.1* | -3.1 | nt
CCOC(=O)CN(C(=O)c1ccccc1)c1ccccc1C | 4.3 | 2.6 | 7.2 | 1.9 | -6.7
CCCN(CCC)CCCNC(=S)Nc1ccc2nc(N3CCN(CC)CC3)cc(C)c2c1 | -8.8 | -0.1 | 93.7* | -0.1 | 0.5
CC(=O)c1cccc(NC(=S)NC(=O)c2cccc(C)c2)c1 | -5.8 | -11.1 | 51.1* | 1.9 | 4.0
Cc1nonc1C(=O)N/N=C/c1ccc(O)cc1O | -8.6 | -15.2 | 97.8* | 0.5 | 13.8
Nc1nnc(SCC(=O)Nc2sc3c(c2C(=O)c2ccccc2)CCCC3)s1 | -18.3 | 0.8 | 56.8* | 0.0 | 7.7
O=C(Nc1ccc(N2CCCC2)c(S(=O)(=O)Nc2cccc(C(F)(F)F)c2)c1)c1cccs1 | -3.3 | 3.0 | 91.5* | 0.2 | -6.7
CCOc1cc(CNCCO)cc(Br)c1OCc1cccs1 | 0.1 | -20.2 | 100.5* | 1.0 | nt
CC(C)CC(=O)/C=C/n1c(=S)oc2ccccc21 | 3.1 | 58.3* | 9.3 | 0.3 | -3.2
Cc1nn(-c2ccccc2)c(C)c1C(=O)OCC(=O)NC12CC3CC(CC(C3)C1)C2 | -1.2 | -9.2 | 15.4 | -1.1 | nt
CC(C)CCN1CCN(Cc2nc3c(s2)CCCC3)CC1CCO (stereo unspecified) | 3.9 | -23.2 | 74.9* | 1.7 | -20.2
c1ccc(Cn2c(CN3CCCC3)nc3ccccc32)cc1 | -7.8 | -2.1 | 3.5 | -2.4 | nt
CCC(=O)c1cc(F)c(N2CCN(S(=O)(=O)c3ccc(C)cc3)CC2)cc1C | 0.1 | -9.4 | 68.8* | 0.4 | 8.5
CCC(C)Nc1c2c(nc3c(-c4ccccc4)c(C)nn13)CCC2 (stereo unspecified) | -15.5 | 1.6 | 13.5 | 2.5 | nt
CSc1cccc(NC(=S)N2CCC(N(C)C3CCCCCC3)CC2)c1 | -4.0 | 8.0 | 88.3* | -2.1 | 2.2
O=S(=O)(c1cccc2nsnc12)N1CCN(C/C=C/c2ccccc2)CC1 | -0.8 | -10.8 | 80.8* | 0.2 | nt
Cc1cc2ccccn2c1C(=O)Nc1ccccc1 | -10.5 | -12.5 | -3.4 | -0.3 | -1.9
COC(CN(C(=O)CCl)C(C(=O)NC1CCCCC1)c1ccc(Cl)cc1)OC (stereo unspecified) | -6.4 | -4.5 | 80.6* | 0.8 | -2.4
CCOCC(O)CNc1ccccc1 (stereo unspecified) | -12.0 | -4.1 | 16.1 | 0.7 | 1.8
COc1ccc(/C=C2\CCCc3c2nc2ccccc2c3C(=O)OCC(=O)c2c(N)n(C)c(=O)n(C)c2=O)cc1 | -16.6 | -2.4 | 25.7 | 0.0 | -5.8
O=C(Cn1nc(Cc2cccnc2)c2ccccc2c1=O)N1CCN(C(=O)c2ccco2)CC1 | -19.5 | -25.9 | 73.3* | -0.4 | -3.5
SMILES | S1P4 antag | Mdm2 ligase inh | Lmaj promast | S1P4 agonist | S1P3 antagonist
O=C1/C(=C/c2cccnc2)CC/C1=C\c1cccnc1 | -6.8 | -2.6 | 81.5* | 0.1 | 4.5
COCCNCCOCCOc1ccc(Cl)c(C)c1 | -5.6 | -21.3 | 99.7* | 2.0 | nt
COc1cccc(NC(=O)c2cc(-c3ccncc3)nc3c(C)cc(C)cc23)c1 | 11.9 | -19.1 | 55.1* | -0.7 | 7.3
O=C(NCCCN1CCOCC1)c1cc2ccccc2oc1=O | 5.8 | -18.7 | 22.6 | 1.5 | 2.4
CCN1CC=C2C(C#N)=C(N)C(C#N)(C#N)C(c3cc(Cl)ccc3Cl)C2C1 (stereo unspecified) | -2.1 | -9.3 | 65.0* | 1.5 | -14.9
COc1ccc(CC(=O)Nc2nnc(C(C)C)s2)cc1 | -14.7 | -0.8 | -9.3 | 0.3 | 6.9
O=C1CSC(c2cn(-c3ccccc3)nc2-c2cc3ccccc3o2)N1Cc1ccccc1 (stereo unspecified) | -2.3 | -13.7 | 78.8* | 3.0 | nt
Cc1ccnc(SCC(=O)Nc2sc3c(c2C#N)CCCC3)n1 | -32.7 | -10.5 | 7.5 | 0.5 | 32.6
O=C(NCc1ccc(Cl)cc1Cl)C1CCN(S(=O)(=O)c2ccc3c(c2)OCCCO3)CC1 | 3.1 | -11.2 | 8.8 | -0.4 | -37.6
CCCCNC(=O)c1onc(CCl)c1C(=O)OC | 6.2 | 0.6 | 100.6* | -0.4 | nt
CN1CCN(c2cc(C(F)(F)F)nc3ccc(F)cc23)CC1 | 14.0 | -13.4 | nt | -2.2 | 13.1
CCN(CC)c1nc2c3c(nc4c(c3c1C#N)CC(=O)N4c1ccc(Cl)cc1)NC(C)=N2 | -4.7 | -2.0 | 55.5* | 5.1 | -4.9
O=C(Nc1nnc(C2CC2)s1)C1CC(=O)N(c2ccc3c(c2)OCCO3)C1 (stereo unspecified) | -13.4 | 6.3 | -9.3 | 1.5 | 1.9
CCOC(=O)c1sc(NC(=O)/C=C/c2ccc(F)cc2)nc1C | 4.0 | -8.2 | -5.3 | 0.5 | -1.1
Cc1c(Cl)cccc1NC(=O)CCN1CCCCCC1 | 19.0 | 7.8 | 1.0 | -1.3 | -9.6
COc1cc2c(cc1OC)C1(CCCC1)C(N)=C2C#N | -0.7 | -11.4 | 99.6* | 0.8 | nt
COC(=O)C1=C(C)N(c2cc(Cl)cc(Cl)c2)C(=O)C1 | 5.3 | -31.1 | 86.5* | 0.9 | nt
O=C(C1CCCN1S(=O)(=O)c1cccc2nsnc12)N1CCCCCC1 (stereo unspecified) | -8.0 | -7.2 | nt | 0.9 | -0.8
COc1ccc(/C=C/C(=O)CCC(=O)O)cc1 | -6.2 | -9.7 | -0.8 | 1.3 | 5.5
O=C(Nc1cccc(NC(=O)c2nccc3ccccc23)c1)c1ccco1 | nt | nt | nt | nt | -1.7
Cc1cccc(C)c1NC(=O)COC(=O)c1c2c(nc3ccccc13)/C(=C\c1ccc3c(c1)OCO3)CCC2 | -3.0 | -13.8 | 83.0* | -0.1 | 0.2
Cc1cccc(OCCOC(=O)Nc2ccccc2)c1 | -6.5 | 2.8 | -7.8 | -0.9 | 7.2
Cc1ccccc1-n1c(SCc2csc(Nc3ccccc3)n2)nnc1-c1cccnc1 | -15.7 | -20.5 | 64.7* | -1.3 | 2.4
CC(C)c1csc(CN2CCN(CCc3ccccc3)C(CCO)C2)n1 (stereo unspecified) | 0.5 | 6.5 | 88.8* | -2.4 | -18.1
Fc1ccc(-n2c(Cc3ccccc3)nnc2SCc2nc(-c3cccs3)no2)cc1 | 0.0 | 4.5 | 99.0* | -0.1 | 4.7
